The record followed here is ChEMBL document CHEMBL1140566, “Discovery of novel isoxazolines as anti-tuberculosis agents” (Bioorg Med Chem Lett, 2007).

SMILES strings stand for the structures. In brackets after ≈: the same amount, converted by molar mass.

For data set [1], the system named is Mycobacterium tuberculosis. Put plainly: Antituberculosis activity against Mycobacterium tuberculosis by microbroth dilution method. It counts as functional. The procedure, abridged:
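M. tuberculosis susceptibility was measured by microbroth dilution and reported as MIC90 in μg/mL.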
Background: In broth dilution the organism is exposed to a series of concentrations in liquid medium.

Data set [2] in a line: Stability in rat liver microsomes after 90 mins. The note with it: read-out: Stability. It is filed as ADME, Microsome. The procedure, abridged: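 Compounds were incubated with pooled rat liver microsomes and loss of parent was monitored. Intact parent was quantified by LC-MS/MS and reported as % remaining at 90 min.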
Background: Liver microsomes are a subcellular fraction often used to study metabolism.

Data set [3] is described as follows: Solubility at pH 6.0 by shake-flask method. It counts as physicochemical. The note with it: buffer. The gist of the method: (§1)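 Aqueous solubility was determined by a miniaturized shake-flask method at pH 6.0 and at pH 7.4, reported in mg/L.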
Data set [4] deals with Mycobacterium tuberculosis. The data set can be described thus: Antituberculosis activity in Mycobacterium tuberculosis infected rat assessed as reduction of colony formation. It is filed as functional.
A short description of data set [5]: Solubility at pH 7.4 by shake-flask method. It counts as physicochemical. Conditions: buffer. The procedure, abridged: as §1
Data set [6] is described as follows: Protein binding in rat. It is filed as ADME, organism-based. The note with it: plasma, read-out: PB (converted). The gist of the method:
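Plasma protein binding was measured by equilibrium dialysis in RED devices and reported as percent bound.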

Data set [7] can be described thus: Clearance in rat at 10 mg/kg, iv. More on the design: dose 10 mg/kg, route intravenous. Conditions: in vivo. It counts as ADME, organism-based. The procedure, abridged: (§2)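 Rats were given single doses at 10 mg/kg intravenously or 100 mg/kg orally. Half-life, AUC to infinity (μg·hr/L), volume of distribution (L/kg) and clearance (L/hr/kg) were derived for each route. Oral bioavailability was calculated relative to the IV dose.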

The nature of data set [8]: Clearance in rat at 100 mg/kg, po. More on the design: dose 100 mg/kg, route oral. It is filed as ADME, organism-based. Conditions: in vivo. The procedure, abridged:
as §2

Data set [9] in a line: AUC (0 to infinity) in rat at 10 mg/kg, iv. It counts as ADME, organism-based. Further details: time infinity, dose 10 mg/kg, route intravenous. The note with it: plasma. The procedure, abridged: as §2
Data set [10] is described as follows: Bioavailability in rat at 100 mg/kg, po. It counts as ADME, organism-based. Conditions: in vivo. The procedure, abridged: as §2
A short description of data set [11]: AUC (0 to infinity) in rat at […]. It is filed as ADME, organism-based. More on the design: time infinity. Conditions: plasma.
A short description of data set [12]: Half life in rat at 100 mg/kg, po. Conditions: in vivo. It is filed as ADME, organism-based. Further details: dose 100 mg/kg, route oral. The procedure, abridged:
as §2

The nature of data set [13]: Volume of distribution in rat at 10 mg/kg, iv. Conditions: in vivo. It counts as ADME, organism-based. Further details: dose 10 mg/kg, route intravenous. The procedure, abridged: as §2
The test system of data set [14] is Rattus norvegicus. Put plainly: Volume of distribution in rat at 100 mg/kg, po. It is filed as ADME, organism-based. Conditions: in vivo. Further details: dose 100 mg/kg, route oral. The gist of the method: as §2
The nature of data set [15]: Half life in rat at 10 mg/kg, iv. It is filed as ADME, organism-based. The note with it: in vivo. More on the design: dose 10 mg/kg, route intravenous. The gist of the method:
as §2

As usually defined, the MIC90 is the lowest concentration that inhibits either 90% of growth or 90% of the strains tested, depending on the study. Read a high MIC90 as weaker potency. In data set [1], `CCOC(=O)C1=NOC(c2ccc(N3CCN(Cc4ccccc4)CC3)cc2)C1` (stereo not given) displayed an MIC90 of 1560 ng/mL (≈ 3.96 µM).

What is called thermodynamic solubility is the concentration in solution at equilibrium with solid. With `CCOC(=O)N1CCN(c2ccc(C3CC(c4ccc([N+](=O)[O-])o4)=NO3)cc2)CC1` (stereo not given), the remaining at 1.5 h in data set [2] was determined as 12%. For the same compound, the solubility (thermodynamic) in data set [3] is 4 µg/mL (≈ 9.65 µM); in data set [5] it was 3.6 µg/mL (≈ 8.69 µM). In addition, the Log10 cfu in data set [4] was 0.59. The fraction unbound in data set [6] was 0.01. In data set [1], this compound yielded an MIC90 of 0.1 ng/mL (≈ 0.000241 µM).

With `CC(C)NC(=O)N1CCN(c2ccc(C3CC(c4ccc([N+](=O)[O-])o4)=NO3)cc2)CC1` (stereo not given), the remaining at 1.5 h in data set [2] turned out to be 26%. In addition, the thermodynamic solubility stood at 27.7 µg/mL (≈ 64.8 µM) in [3] and 20 µg/mL (≈ 46.8 µM) in [5]. For the same compound, the Log10 cfu in data set [4] stood at 0.83. Also, in data set [6], the fraction unbound was 0.027. In data set [1], this compound came in with an MIC90 of 0.2 ng/mL (≈ 0.000468 µM).

Consider `O=[N+]([O-])c1ccc(C2=NOC(c3ccc(N4CCN(Cc5ccccc5)CC4)cc3)C2)cc1` (stereo not given), for which, in data set [1], the MIC90 is over 200000 ng/mL.

In general, clearance refers to the rate of elimination divided by the concentration. Low values mean a low capacity for elimination, high ones a high capacity for elimination. A word on the CL/F: it is clearance divided by bioavailability, as obtained after extravascular dosing. The term AUC(0-inf) denotes the area under the concentration-time curve extrapolated to infinity. A lower AUC(0-inf) goes with low exposure. By bioavailability is commonly meant the share of a dose that reaches the circulation, judged against a reference dose that is usually intravenous. The half-life is the time needed for the level to fall by half in the phase considered. The low end stands for fast loss, the high end for slow loss. `O=[N+]([O-])c1ccc(C2=NOC(c3ccc(N4CCN(Cc5ccccc5)CC4)cc3)C2)o1` (stereo not given) had a clearance in [7] of 8.83 mL/min/kg. Besides, the CL/F in data set [8] was 26.3 mL/min/kg. In addition, the values for the AUC(0-inf) in [9] and in data set [11] were 19100 ng·h/mL and 65900 ng·h/mL, respectively. For the same compound, in data set [10], the bioavailability turned out to be 34.5%. Further, in data set [2], the remaining at 1.5 h is 31%. The solubility (thermodynamic) in data set [3] turned out to be 3.34 µg/mL (≈ 7.72 µM); in data set [5], 0.236 µg/mL (≈ 0.546 µM). The Log10 cfu in data set [4] was 0.64. Further, the fraction unbound in [6] was 0.001. This compound also gave an MIC90 in data set [1] of 0.05 ng/mL (≈ 0.000116 µM). In addition, the half-life in [12] was 4.2 h; in [15], 2.6 h. Moreover, the Vd in data set [13] is 2 L/kg; in data set [14], 9.3 L/kg.

With `CC(C)(C)OC(=O)N1CCN(c2ccc(C3CC(c4ccc([N+](=O)[O-])o4)=NO3)cc2)CC1` (stereo not given), the MIC90 in data set [1] was 0.1 ng/mL (≈ 0.000226 µM).

With `NNC(=O)c1ccncc1` [ISONIAZID], the Log10 cfu in data set [4] is 3.98. For the same compound, in [1], the MIC90 came to 25 ng/mL (≈ 0.182 µM).

For orientation: Solubility means how much of the substance goes into solution per volume. A higher Solubility goes with much dissolved substance. Turning to `O=[N+]([O-])c1ccc(C2=NOC(c3ccc(N4CCCCC4)cc3)C2)o1` (stereo not given), the remaining at 1.5 h in data set [2] was 6%. The same compound gave a thermodynamic solubility in data set [3] of 0.017 µg/mL (≈ 0.0498 µM). This compound showed a Solubility in [5] of 0.014 µg/mL (≈ 0.041 µM). The fraction unbound in data set [6] was 0.012. In data set [1], the MIC90 was determined as 1.56 ng/mL (≈ 0.00457 µM).

`c1ccc(CN2CCN(c3ccc(C4CC(c5ccncc5)=NO4)cc3)CC2)cc1` (stereo not given) had an MIC90 in [1] of 50000 ng/mL (≈ 125 µM).

Take `c1ccc(CN2CCN(c3ccc(C4CC(c5ccccn5)=NO4)cc3)CC2)cc1` (stereo not given): the MIC90 in data set [1] is over 200000 ng/mL.

As to `CCCC1=NOC(c2ccc(N3CCN(Cc4ccccc4)CC3)cc2)C1` (stereo not given), the MIC90 in data set [1] was over 200000 ng/mL.
